From ChEMBL document CHEMBL1159084, “Synthesis and structure-activity relationship of 1,2,4-triazole-containing diarylpyrazolyl carboxamide as CB1 cannabinoid receptor-ligand” (Bioorg Med Chem, 2010)

biological target: Cannabinoid receptor 1 (Rattus norvegicus, UniProt P20272); assay: Displacement of [3H]CP-55940 from CB1 receptor in Sprague-Dawley rat cerebellar membrane; parameters: species or system Cerebellum
Procedure, shortened: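 Membranes came from cerebella of male Sprague Dawley rats (200–300 g), homogenized in TME buffer (50 mM Tris–HCl, 1 mM EDTA, 3 mM MgCl2, pH 7.4) and spun at 48,000g for 30 min at 4 °C. They were incubated 1 h at 30 °C in TME with 0.5% fatty-acid-free BSA, then filtered on PEI-soaked GF/B, washed and counted by scintillation. IC50 values are from single determinations.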

Sequence of Cannabinoid receptor 1 (P20272 whole entry): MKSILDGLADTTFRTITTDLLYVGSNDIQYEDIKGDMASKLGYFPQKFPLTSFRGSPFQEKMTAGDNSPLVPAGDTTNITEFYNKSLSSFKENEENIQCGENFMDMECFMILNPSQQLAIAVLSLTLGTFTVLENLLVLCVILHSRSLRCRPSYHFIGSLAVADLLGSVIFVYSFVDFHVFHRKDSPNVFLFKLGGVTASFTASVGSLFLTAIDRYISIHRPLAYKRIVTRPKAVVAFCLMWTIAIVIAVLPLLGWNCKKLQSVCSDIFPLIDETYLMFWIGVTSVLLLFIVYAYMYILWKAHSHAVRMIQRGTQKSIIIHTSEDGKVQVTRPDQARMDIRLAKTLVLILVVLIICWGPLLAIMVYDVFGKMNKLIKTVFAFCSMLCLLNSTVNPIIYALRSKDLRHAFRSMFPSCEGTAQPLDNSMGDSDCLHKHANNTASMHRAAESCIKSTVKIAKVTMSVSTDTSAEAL

Row | Structure (SMILES) | IC50 [nM]
1 | CC(C)(NC(=O)c1nn(-c2ccc(Cl)cc2Cl)c(-c2ccc(Cl)cc2)c1Cn1cncn1)c1ccccc1 | 7.4
2 | CCCCC(CC)CNC(=O)c1nn(-c2ccc(Cl)cc2Cl)c(-c2ccc(Cl)cc2)c1Cn1cncn1 (stereo not given) | 20.2
3 | CCN1CCN(C(=O)c2nn(-c3ccccc3Cl)c(-c3ccc(Br)cc3)c2Cn2cncn2)CC1 | 303
4 | O=C(NC1(c2ccccc2)CC1)c1nn(-c2ccc(Cl)cc2Cl)c(-c2ccc(Br)cc2)c1Cn1cncn1 | 7.86
5 | CCC(C)(C)NC(=O)c1nn(-c2ccccc2Cl)c(-c2ccc(Cl)cc2)c1Cn1cncn1 | 11.9
6 | O=C(NCc1ccccc1)c1nn(-c2ccc(Cl)cc2Cl)c(-c2ccc(Br)cc2)c1Cn1cncn1 | 13
7 | O=C(c1nn(-c2ccc(Cl)cc2Cl)c(-c2ccc(Br)cc2)c1Cn1cncn1)N1CCN(c2ccccc2)CC1 | 12.5
8 | O=C(c1nn(-c2ccccc2Cl)c(-c2ccc(Cl)cc2)c1Cn1cncn1)N1CCN(c2ccccc2)CC1 | 11.5
9 | O=C(c1nn(-c2ccc(Cl)cc2Cl)c(-c2ccc(Cl)cc2)c1Cn1cncn1)N1CCN(c2ncccn2)CC1 | 56
10 | CCNC1(C(N)=O)CCN(C(=O)c2nn(-c3ccc(Cl)cc3Cl)c(-c3ccc(Cl)cc3)c2Cn2cncn2)CC1 | 878
11 | O=C(NCC1CCCCC1)c1nn(-c2ccc(Cl)cc2Cl)c(-c2ccc(Br)cc2)c1Cn1cncn1 | 20.5
12 | O=C(NCc1ccccc1)c1nn(-c2ccccc2Cl)c(-c2ccc(Cl)cc2)c1Cn1cncn1 | 14.1
13 | O=C(NC1(c2ccc(Cl)cc2)CC1)c1nn(-c2ccc(Cl)cc2Cl)c(-c2ccc(Cl)cc2)c1Cn1cncn1 | 5.09
14 | O=C(NC1CCCCCC1)c1nn(-c2ccc(Cl)cc2Cl)c(-c2ccc(Br)cc2)c1Cn1cncn1 | 8.49
15 | CCC(C)(C)NC(=O)c1nn(-c2ccc(Cl)cc2Cl)c(-c2ccc(Cl)cc2)c1Cn1cncn1 | 3.01
16 | O=C(NCC1CCCCC1)c1nn(-c2ccc(Cl)cc2Cl)c(-c2ccc(Cl)cc2)c1Cn1cncn1 | 22.8
17 | O=C(NCc1ccccn1)c1nn(-c2ccccc2Cl)c(-c2ccc(Br)cc2)c1Cn1cncn1 | 63.4
18 | O=C(NC1CCCCC1)c1nn(-c2ccc(Cl)cc2Cl)c(-c2ccc(Br)cc2)c1Cn1cncn1 | 4.38
19 | CN1CCN(C(=O)c2nn(-c3ccc(Cl)cc3Cl)c(-c3ccc(Br)cc3)c2Cn2cncn2)CC1 | 1340
20 | N#CC1(NC(=O)c2nn(-c3ccccc3Cl)c(-c3ccc(Br)cc3)c2Cn2cncn2)CC1 | 19.6
21 | O=C(c1nn(-c2ccc(Cl)cc2Cl)c(-c2ccc(Cl)cc2)c1Cn1cncn1)N1CCN(c2cccc(Cl)c2Cl)CC1 | 5.5
22 | O=C(NC1CCCCCC1)c1nn(-c2ccc(Cl)cc2Cl)c(-c2ccc(Cl)cc2)c1Cn1cncn1 | 11.2
23 | O=C(NC1(C(F)(F)F)CC1)c1nn(-c2ccc(Cl)cc2Cl)c(-c2ccc(Cl)cc2)c1Cn1cncn1 | 4.5
24 | O=C(NC1(C(F)(F)F)CCC1)c1nn(-c2ccccc2Cl)c(-c2ccc(Cl)cc2)c1Cn1cncn1 | 5.14
25 | C[C@H]1CC[C@H](NC(=O)c2nn(-c3ccc(Cl)cc3Cl)c(-c3ccc(Cl)cc3)c2Cn2cncn2)CC1 | 14.2

Continued, values first:

Row | IC50 [nM] | Structure (SMILES)
26 | 3.8 | Cc1cccc(N2CCN(C(=O)c3nn(-c4ccc(Cl)cc4Cl)c(-c4ccc(Br)cc4)c3Cn3cncn3)CC2)c1C
27 | 6.22 | CC(NC(=O)c1nn(-c2ccccc2Cl)c(-c2ccc(Cl)cc2)c1Cn1cncn1)C(C)(C)C (stereo not given)
28 | 285 | CCN1CCN(C(=O)c2nn(-c3ccc(Cl)cc3Cl)c(-c3ccc(Br)cc3)c2Cn2cncn2)CC1
29 | 5.81 | O=C(NC1(c2ccccc2)CC1)c1nn(-c2ccccc2Cl)c(-c2ccc(Cl)cc2)c1Cn1cncn1
30 | 3.83 | O=C(NN1CCCCC1)c1nn(-c2ccc(Cl)cc2Cl)c(-c2ccc(Cl)cc2)c1Cn1cncn1
31 | 19.2 | O=C(NCc1ccccc1)c1nn(-c2ccc(Cl)cc2Cl)c(-c2ccc(Cl)cc2)c1Cn1cncn1
32 | 7.22 | O=C(c1nn(-c2ccc(Cl)cc2Cl)c(-c2ccc(Br)cc2)c1Cn1cncn1)N1CCN(c2cccc(Cl)c2)CC1
33 | 5.74 | O=C(c1nn(-c2ccc(Cl)cc2Cl)c(-c2ccc(Br)cc2)c1Cn1cncn1)N1CCN(c2cccc(Cl)c2Cl)CC1
34 | 12.2 | O=C(NCC1CCCCC1)c1nn(-c2ccccc2Cl)c(-c2ccc(Cl)cc2)c1Cn1cncn1
35 | 5.1 | O=C(NC1(c2ccccc2)CC1)c1nn(-c2ccc(Cl)cc2Cl)c(-c2ccc(Cl)cc2)c1Cn1cncn1
36 | 74.8 | O=C(NCc1ccccn1)c1nn(-c2ccc(Cl)cc2Cl)c(-c2ccc(Cl)cc2)c1Cn1cncn1
37 | 8.01 | O=C(c1nn(-c2ccccc2Cl)c(-c2ccc(Br)cc2)c1Cn1cncn1)N1CCN(c2ccccc2)CC1
38 | 4.67 | O=C(NC1(C(F)(F)F)CCC1)c1nn(-c2ccc(Cl)cc2Cl)c(-c2ccc(Cl)cc2)c1Cn1cncn1
39 | 3.67 | CCC(C)(C)NC(=O)c1nn(-c2ccc(Cl)cc2Cl)c(-c2ccc(Br)cc2)c1Cn1cncn1
40 | 126 | O=C(NNC(=O)C1(C(F)(F)F)CC1)c1nn(-c2ccc(Cl)cc2Cl)c(-c2ccc(Cl)cc2)c1Cn1cncn1
41 | 3.31 | O=C(NC1(C(F)(F)F)CC1)c1nn(-c2ccc(Cl)cc2Cl)c(-c2ccc(Br)cc2)c1Cn1cncn1
42 | 2.99 | CC(C)(NC(=O)c1nn(-c2ccc(Cl)cc2Cl)c(-c2ccc(Br)cc2)c1Cn1cncn1)c1ccc(Cl)cc1
43 | 901 | CN1CCN(C(=O)c2nn(-c3ccccc3Cl)c(-c3ccc(Br)cc3)c2Cn2cncn2)CC1

Row | IC50 [nM] | Structure (SMILES)
44 | 4.08 | O=C(c1nn(-c2ccccc2Cl)c(-c2ccc(Cl)cc2)c1Cn1cncn1)N1CCN(c2cccc(Cl)c2)CC1
45 | 17.1 | C[C@H]1CC[C@@H](NC(=O)c2nn(-c3ccc(Cl)cc3Cl)c(-c3ccc(Cl)cc3)c2Cn2cncn2)CC1
46 | 1420 | CN1CCN(C(=O)c2nn(-c3ccc(Cl)cc3Cl)c(-c3ccc(Cl)cc3)c2Cn2cncn2)CC1
47 | 11.5 | Cc1cccc(N2CCN(C(=O)c3nn(-c4ccc(Cl)cc4Cl)c(-c4ccc(Cl)cc4)c3Cn3cncn3)CC2)c1C
48 | 9.7 | O=C(NC1CCCCCC1)c1nn(-c2ccccc2Cl)c(-c2ccc(Cl)cc2)c1Cn1cncn1
49 | 6.9 | O=C(NC1CCCC1)c1nn(-c2ccc(Cl)cc2Cl)c(-c2ccc(Cl)cc2)c1Cn1cncn1
50 | 1050 | CCN1CCN(C(=O)c2nn(-c3ccccc3Cl)c(-c3ccc(Cl)cc3)c2Cn2cncn2)CC1
51 | 3.33 | CC(C)(NC(=O)c1nn(-c2ccc(Cl)cc2Cl)c(-c2ccc(Cl)cc2)c1Cn1cncn1)c1ccc(Cl)cc1
52 | 2.8 | O=C(NC1(c2ccc(Cl)cc2)CC1)c1nn(-c2ccc(Cl)cc2Cl)c(-c2ccc(Br)cc2)c1Cn1cncn1
53 | 7.48 | O=C(NC1(C(F)(F)F)CCC1)c1nn(-c2ccccc2Cl)c(-c2ccc(Br)cc2)c1Cn1cncn1
54 | 9.15 | O=C(NC1(C(F)(F)F)CC1)c1nn(-c2ccccc2Cl)c(-c2ccc(Br)cc2)c1Cn1cncn1
55 | 8.99 | CCC(C)(C)NC(=O)c1nn(-c2ccccc2Cl)c(-c2ccc(Br)cc2)c1Cn1cncn1
56 | 8.88 | O=C(c1nn(-c2ccc(Cl)cc2Cl)c(-c2ccc(Cl)cc2)c1Cn1cncn1)N1CCN(c2ccccc2)CC1
57 | 2.9 | CC(C)(C)NC(=O)c1nn(-c2ccc(Cl)cc2Cl)c(-c2ccc(Br)cc2)c1Cn1cncn1
58 | 11.4 | CC1CCCC(C)N1NC(=O)c1nn(-c2ccc(Cl)cc2Cl)c(-c2ccc(Cl)cc2)c1Cn1cncn1 (stereo not given)
59 | 5.11 | O=C(NN1CCCCC1)c1nn(-c2ccc(Cl)cc2Cl)c(-c2ccc(Br)cc2)c1Cn1cncn1
60 | 8.23 | O=C(NN1CCCCCC1)c1nn(-c2ccc(Cl)cc2Cl)c(-c2ccc(Br)cc2)c1Cn1cncn1
